Assays:
[1] = type: physicochemical; conditions: for rate of decomposition of NONO-salicylate derivatives: spontaneous, pH not printed at the place
Stomach ulcerogenicity = type: in vivo, Sprague-Dawley rats; conditions: rats; for ulcerogenicity compared to control: 1.38 mmol/kg; for ulcer index: 1.38 mmol/kg p.o., 6 h post-administration
Summary of the method: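 Sprague-Dawley rats fasted 24 h with water available, then dosed orally at 1.38 mmol/kg suspended in 1.2 mL 1% methylcellulose; controls received vehicle. Killed by CO2 at 6 h; stomachs removed onto ice and lesions inspected under a magnifier, scored by size. Ulcer index = summed ulcer length per stomach, averaged over the animals in the group.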

Guinea pig serum = type: in vitro ADME; conditions: pH 7.4, 37°C; for first-order rate constant k2 of loss of 241 nm peak: 2% guinea pig serum, second, slow process
Summary of the method: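 Test compound added from a 1000× DMSO stock to 50 μM DTPA in Ca/Mg-free DPBS, pH 7.4, with 2% guinea pig serum at 37°C; blank was buffer plus serum. UV spectra taken every second for 600 s, then every 60–120 s; total scan 2500 s to 62 h. Rate constants from fitting A = ΔAe^(−kt) + A∞.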

[2] = Fetal bovine serum induced hydrolysis, followed spectrophotometrically; type: in vitro ADME; conditions: pH 7.4, 37°C, n = 1
COX-2 = assay: PGE2 levels in A549 cells; type: cell-based, human; conditions: 25 and 50 μM, 24 h
Summary of the method: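 A549 cells grown in RPMI 1640 with 10% FBS and penicillin/streptomycin. Seeded at 50,000 per well, grown 12 h, then given test compound at 25 or 50 μM (0.1% DMSO) for 24 h at 37°C. Supernatant PGE2 measured by competitive EIA (AChE tracer plus monoclonal antibody, overnight at 4°C), developed with Ellman's reagent, absorbance at […]. Triplicate.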

GAPDH = GAPDH (Homo sapiens, UniProt P04406); assay: GAPDH activity in A549 cells; type: cell-based; conditions: 100 μM, 1 h
Chain of GAPDH (P04406 whole entry): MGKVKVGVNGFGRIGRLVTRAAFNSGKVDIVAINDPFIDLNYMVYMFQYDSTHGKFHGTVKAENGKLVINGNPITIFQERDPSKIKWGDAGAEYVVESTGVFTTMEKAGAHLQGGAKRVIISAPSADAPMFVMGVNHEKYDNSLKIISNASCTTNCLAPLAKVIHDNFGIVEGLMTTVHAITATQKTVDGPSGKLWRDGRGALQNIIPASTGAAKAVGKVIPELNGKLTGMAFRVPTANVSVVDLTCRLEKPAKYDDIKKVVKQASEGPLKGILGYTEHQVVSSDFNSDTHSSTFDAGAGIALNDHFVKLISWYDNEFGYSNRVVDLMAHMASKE
Summary of the method: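 A549 cells, seeded at 30,000 per well and grown overnight, exposed to test compound at 100 μM for 1 h at 37°C. Cells lysed in kit lysis buffer for 20 min at 4°C. Lysate mixed with kit mastermix; fluorescence read at 570 nm with excitation at 540 nm. Triplicate; mean ± SD; one-way ANOVA versus untreated control.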

HUVECs = assay: MTT cell viability assay, HUVECs; type: cell-based, human; conditions: 48 h, 25-100 μM, n = 1
Summary of the method: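 HUVECs kept in endothelial growth medium at 37°C, 5% CO2, 80% humidity. Seeded at 8,000–10,000 per well, grown overnight, then treated 48 h across a concentration range (prodrugs 0–200 μM). MTT (2 mg/mL solution) added for 1 h at 37°C; medium removed, formazan dissolved in DMSO, absorbance read at 550 nm. One experiment, at least triplicate wells.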

[3] = tested on: isolated murine ventricular myocytes; type: cell-based, mouse; conditions: 500 μM
[4] = tested on: various cancer cells lines; conditions: read-out: IC50 (cytotoxicity); cited from earlier work
[5] = pH 7.4, PBS with 50 μM DTPA, 37°C

Structure (SMILES) | rate constant of hydrolysis/decomposition at pH 10 ([1]; pH 10, 37°C) | rate of decomposition of NONO-salicylate derivatives [1] [s⁻¹] | first-order rate constant of decomposition at 241 nm [1, 5] | ulcerogenicity compared to control (Stomach ulcerogenicity) | first-order rate constant k2 of loss of 241 nm peak (Guinea pig serum) | effect on viability of HUVECs (HUVECs) | ulcer index (Stomach ulcerogenicity) | also measured
CC(=O)Oc1ccccc1C(=O)OCO/N=[N+](\[O-])NC(C)C [IPA/NO-aspirin, O^2-(Acetylsalicyloyloxymethyl)-1-(N-isopropylamino)-diazen-1-ium-1,2-diolate] | (3.5 ± 0.8) × 10^−3 s^−1 | – | (2.6 ± 0.2) × 10^−5 s^−1 | not significantly increased compared to control | (6.5 ± 0.12) × 10^−4 s^−1 | no effect on viability up to 100 μM | – | rate constant of decomposition with FBS [2]: 2.7e-05 s⁻¹; PGE2 levels (COX-2): decreased most significantly; inhibition of GAPDH activity (GAPDH): highest; change of time of half-relaxation from peak shortening ([3]; mean ± SEM): −17 ± 3%; increase in sarcomere shortening from control ([3]; n = 12, mean ± SEM): +201 ± 18%
CCN(CC)/[N+]([O-])=N/OCOC(=O)c1ccccc1OC(C)=O [DEA/NO-aspirin, O^2-(Acetylsalicyloyloxymethyl)-1-(N,N-diethylamino)-diazen-1-ium-1,2-diolate] | – | – | 5.3e-06 s⁻¹ | not significantly increased compared to control | (1.1 ± 0.6) × 10^−3 s^−1 | no effect on viability up to 100 μM | 0 | rate constant of initial growth near 250 nm (production of DEA/NO) ([1]; pH 10, 37°C): (4.5 ± 0.6) × 10^−5 s^−1
CC(C)N/[N+]([O-])=N/[O-].[Na+] [IPA/NO, sodium 1-(N-isopropylamino)diazen-1-ium-1,2-diolate, reference compound] | 4.1 × 10^−4 s^−1 | – | – | – | – | – | – | –

Now from value to compound, other results behind:

rate constant of hydrolysis/decomposition at pH 10 ([1]; pH 10, 37°C) | rate of decomposition of NONO-salicylate derivatives [1] [s⁻¹] | Structure (SMILES) | first-order rate constant of decomposition at 241 nm [1, 5] | ulcerogenicity compared to control (Stomach ulcerogenicity) | first-order rate constant k2 of loss of 241 nm peak (Guinea pig serum) | effect on viability of HUVECs (HUVECs) | ulcer index (Stomach ulcerogenicity) | also measured
– | 7e-05 | CC(C)N/[N+]([O-])=N/OCOC(=O)c1ccccc1O [IPA/NO-salicylate, O^2-(2-hydroxybenzoyloxymethyl)-1-(N-isopropylamino)-diazen-1-ium-1,2-diolate] | – | – | – | – | – | –
– | 3.1e-05 | CCN(CC)/[N+]([O-])=N/OCOC(=O)c1ccccc1O [DEA/NO-salicylate, O^2-(2-hydroxybenzoyloxymethyl)-1-(N,N-diethylamino)-diazen-1-ium-1,2-diolate] | – | – | – | – | – | –
(1.6 ± 0.5) × 10^−4 s^−1 | – | CC(=O)Oc1ccccc1C(=O)O [aspirin, acetylsalicylic acid, reference compound] | – | – | – | – | 57.4 ± 3.1 | first-order rate constant of spontaneous hydrolysis at 295 nm [1, 5]: 9.8e-06 s⁻¹; IC50 [4]: > 1 mM; rate of hydrolysis in the presence of guinea pig serum (Guinea pig serum; guinea pig serum): (4.7 ± 0.17) × 10^−4 s^−1

— paper PMC3880621 (Journal of medicinal chemistry, 2013)
